Source: ChEMBL document CHEMBL1138995, “Triaminotriazine DNA helicase inhibitors with antibacterial activity” (Bioorg Med Chem Lett, 2006)
≈ marks a conversion by molar mass, not a printed value. Calls of active or inactive are those of the source. The rule behind the calls is not given here.

Assays:
[1] = molecular target: T1, Replicative DNA helicase (Pseudomonas aeruginosa (strain ATCC 15692 / PAO1 / 1C / PRS 101 / LMG12228), UniProt Q9HUN3); assay: Inhibition of Pseudomonas aeruginosa DnaB helicase
T1 sequence (Q9HUN3 whole entry): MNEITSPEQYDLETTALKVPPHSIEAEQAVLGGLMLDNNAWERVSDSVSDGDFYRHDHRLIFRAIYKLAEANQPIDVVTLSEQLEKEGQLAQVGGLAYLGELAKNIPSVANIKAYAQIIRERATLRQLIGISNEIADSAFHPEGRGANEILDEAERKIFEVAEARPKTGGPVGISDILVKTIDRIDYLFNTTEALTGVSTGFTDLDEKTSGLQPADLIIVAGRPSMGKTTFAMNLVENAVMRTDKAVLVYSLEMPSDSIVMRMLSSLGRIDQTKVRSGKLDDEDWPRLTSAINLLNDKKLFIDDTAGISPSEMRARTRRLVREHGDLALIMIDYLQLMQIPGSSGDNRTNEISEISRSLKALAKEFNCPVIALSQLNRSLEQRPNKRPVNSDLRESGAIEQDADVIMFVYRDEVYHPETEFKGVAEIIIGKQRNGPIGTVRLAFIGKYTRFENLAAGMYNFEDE

[2] = system: HeLa; assay: Cytotoxicity against HeLa cells by MTS assay at 12.5 uM measured as percentage survival; type: functional, Homo sapiens
In short: (§1)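 HeLa cells were exposed to the compound at three concentrations (12.5, 25 and 50 µM). Viability was read by MTS assay and expressed as % survival.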

[3] = system: Escherichia coli; assay: Antibacterial activity against tolC deficient Escherichia coli LBB925; type: functional
In short: (§2)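 MIC by broth dilution following NCCLS standard M7-A4 for aerobically growing bacteria, reported in µg/mL. Strains were S. aureus RN4220, tolC-deficient hypersusceptible E. coli LBB925, and permeability-barrier-deficient P. aeruginosa Z61.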

[4] = system: HeLa; assay: Cytotoxicity against HeLa cells by MTS assay at 50 uM measured as percentage survival; type: functional, Homo sapiens; in short: as §1
[5] = system: Pseudomonas aeruginosa; assay: Antibacterial activity against permeability barrier deficient Pseudomonas aeruginosa Z61; type: functional; in short: as §2
[6] = system: Staphylococcus aureus; assay: Antibacterial activity against Staphylococcus aureus RN4220; type: functional; in short: as §2
[7] = system: HeLa; assay: Cytotoxicity against HeLa cells by MTS assay at 25 uM measured as percentage survival; type: functional, Homo sapiens; in short: as §1
[8] = system: Staphylococcus aureus; assay: Antibacterial activity against Staphylococcus aureus infected in mouse at 0.2 mL; type: functional, organism-based

Compound | IC50 [1] [µM] | Activity [2] [%] | MIC [3] [µg/mL] | Activity [4] [%] | MIC [5] [µg/mL] | MIC [6] [µg/mL] | Activity [7] [%] | Activity [8]
COc1ccc(Nc2nc(NCCN3CCOCC3)nc(Nc3ccc(OC)cc3)n2)cc1 | > 100 | – | – | – | – | – | – | –
Clc1cccc(Nc2nc(Nc3cccc(Cl)c3)nc(Nc3cccc(Cl)c3)n2)c1 | 31 | 74 | > 128 | 64 | > 128 | > 128 | 83 | –
Clc1ccc(Nc2nc(NCCN3CCOCC3)nc(Nc3ccc(Cl)cc3)n2)cc1 | 20 | 103 | > 128 | 6 | > 128 | 4 (≈ 8.69 µM) | 90 | inactive
O=[N+]([O-])c1ccc(Nc2nc(NCCN3CCOCC3)nc(Nc3ccc(Cl)cc3)n2)cc1 | 5 | 78 | > 128 | 10 | > 128 | 4 (≈ 8.49 µM) | 19 | inactive
Fc1ccc(Nc2nc(Nc3ccc(F)c(F)c3)nc(N3CCN(CCOc4ccccc4)CC3)n2)cc1F | 5 | 97 | > 128 | 99 | > 128 | > 128 | 100 | –
CC(=O)c1ccc(Nc2nc(Nc3ccc(Br)cc3)nc(Nc3ccc(Br)cc3)n2)cc1 | 6 | – | > 64 | – | > 64 | > 64 | – | –
OCCN1CCN(c2nc(Nc3ccc(F)c(F)c3)nc(Nc3ccc(F)c(F)c3)n2)CC1 | 18 | 80 | 16 (≈ 34.5 µM) | 47 | > 128 | 16 (≈ 34.5 µM) | 91 | –
Clc1ccc(Nc2nc(NCCN3CCOCC3)nc(Nc3ccccc3)n2)cc1 | 65 | 98 | 16 (≈ 37.6 µM) | 14 | > 128 | 64 (≈ 150 µM) | 74 | –
Fc1ccc(Nc2nc(Nc3ccc(F)c(F)c3)nc(N3CCN(Cc4ccccc4)CC3)n2)cc1F | 6 | 96 | > 128 | 97 | > 128 | > 128 | 99 | –
CN1CCN(c2nc(Nc3ccc(F)cc3)nc(Nc3ccc(F)cc3)n2)CC1 | 22 | 100 | 16 (≈ 40.3 µM) | 11 | > 128 | 32 (≈ 80.5 µM) | 64 | –
CC(C)CN1CCN(c2nc(Nc3ccc(F)c(F)c3)nc(Nc3ccc(F)c(F)c3)n2)CC1 | 5 | 99 | > 128 | 86 | > 128 | 4 (≈ 8.41 µM) | 99 | –
OCCN1CCN(c2nc(Nc3ccc(F)cc3)nc(Nc3ccc(F)cc3)n2)CC1 | 23 | 101 | 32 (≈ 74.9 µM) | 51 | > 128 | 64 (≈ 150 µM) | 104 | –
Fc1ccc(Nc2nc(NCCN3CCOCC3)nc(Nc3ccc(F)cc3)n2)cc1 | > 100 | – | – | – | – | – | – | –
Fc1ccc(Nc2nc(NCCN3CCOCC3)nc(Nc3ccc(F)c(F)c3)n2)cc1F | 19 | 101 | 16 (≈ 34.5 µM) | 47 | > 128 | 16 (≈ 34.5 µM) | 91 | –
c1ccc(Nc2nc(NCCN3CCOCC3)nc(Nc3ccccc3)n2)cc1 | > 100 | – | – | – | – | – | – | –
